Measurements: ChEMBL document CHEMBL4177684, “Design, synthesis, and biological evaluation of hydantoin bridged analogues of combretastatin A-4 as potential anticancer agents” (Bioorg Med Chem, 2017)
Each block holds one compound with its values, some of them ahead of it. Calls of active or inactive are those of the source. The calls are words filed in the database; no cut-off is given here.

Tests used:
MDA-MB-231 [1] = experiment: Antiproliferative activity against human MDA-MB-231 cells by MTT assay; type: functional, cell-based
In short: (§1)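 Growth inhibition rate calculated per compound. IC₅₀ derived by curve fitting.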

HeLa [2] = experiment: Antiproliferative activity against human HeLa cells by MTT assay; type: functional, cell-based; in short: as §1
A2780 [3] = experiment: Antiproliferative activity against human A2780 cells by MTT assay; type: functional, cell-based; in short: as §1
HCT-116 = experiment: Antiproliferative activity against human HCT116 cells by MTT assay; type: functional, cell-based; in short: as §1
[4] = Cytotoxicity against HOSEC at 10 uM by MTT assay relative to control; conditions: human
[5] = Cytotoxicity against HOSEC at 50 uM by MTT assay relative to control; conditions: human
[6] = Cytotoxicity against HOSEC at 10 to 50 uM by MTT assay relative to control; conditions: human
HeLa [7] = experiment: Induction of apoptosis in human HeLa cells assessed as necrotic cells at 0.5 uM after 72 hrs by Annexin V-FITC/propidium iodide staining-based flow cytometric analysis (reference value: 0.5%); type: functional
HeLa [8] = experiment: Induction of apoptosis in human HeLa cells assessed as necrotic cells at 1 uM after 72 hrs by Annexin V-FITC/propidium iodide staining-based flow cytometric analysis (reference value: 0.5%); type: functional
HeLa [9] = experiment: Induction of apoptosis in human HeLa cells assessed as viable cells at 1 uM after 72 hrs by Annexin V-FITC/propidium iodide staining-based flow cytometric analysis (reference value: 87.6%); type: functional; conditions: read-out: Activity
HeLa [10] = experiment: Induction of apoptosis in human HeLa cells after 72 hrs by Annexin V-FITC/propidium iodide staining-based flow cytometric analysis; type: functional, cell-based
A2780 [11] = experiment: Inhibition of colony formation of human A2780 cells incubated for 48 hrs followed by subsequent incubation for 7 to 10 days in fresh medium by gentian violet staining-based colony formation assay; type: functional, cell-based
In short: (§2)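 MDA-MB-231 or A2780 cells seeded at 1000 per well and grown 48 h at 37 °C, 5% CO₂. Then exposed to compound or DMSO for 48 h, medium replaced, and grown a further 7-10 days. Colonies fixed with methanol for 20 min and stained with gentian violet for 30 min. Three independent runs.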

HeLa [12] = experiment: Induction of apoptosis in human HeLa cells assessed as early apoptotic cells at 1 uM after 72 hrs by Annexin V-FITC/propidium iodide staining-based flow cytometric analysis (reference value: […]); type: functional
HeLa [13] = experiment: Induction of cell cycle arrest in human HeLa cells assessed as increase in cyclin B1 expression levels at 1.25 to 20 uM after 24 hrs by Western blot analysis; type: functional, cell-based
In short: (§3)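 HeLa cells treated with compound or DMSO for 24 h and lysed; protein quantified by BCA. Run on 8-12% SDS-PAGE and blotted to PVDF. Blocked in 5% BSA/TBST for 1.5 h, primary antibody overnight at 4 °C, secondary 2 h at room temperature. Chemiluminescent detection.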

A2780 [14] = experiment: Antitumor activity against human A2780 cells xenografted in Balb/c nude mouse assessed as tumor growth inhibition at 20 mg/kg, ip administered every other day relative to control; type: functional; conditions: read-out: TGI
Mus musculus [15] = experiment: Toxicity in Balb/c nude mouse xenografted with human A2780 cells assessed as body weight at 20 mg/kg, ip administered every other day measured at end of study (reference value: 22.35 +/- 0.74 g); type: organism-based; conditions: in vivo
HeLa [16] = experiment: Induction of apoptosis in human HeLa cells assessed as necrotic cells at 2 uM after 72 hrs by Annexin V-FITC/propidium iodide staining-based flow cytometric analysis (reference value: 0.5%); type: functional
HeLa [17] = experiment: Induction of apoptosis in human HeLa cells assessed as late apoptotic cells at 1 uM after 72 hrs by Annexin V-FITC/propidium iodide staining-based flow cytometric analysis (reference value: 3.3%); type: functional
MDA-MB-231 [18] = experiment: Inhibition of colony formation of human MDA-MB-231 cells incubated for 48 hrs followed by subsequent incubation for 7 to 10 days in fresh medium by gentian violet staining-based colony formation assay; type: functional, cell-based; in short: as §2
HeLa [19] = experiment: Induction of apoptosis in human HeLa cells assessed as late apoptotic cells at 2 uM after 72 hrs by Annexin V-FITC/propidium iodide staining-based flow cytometric analysis (reference value: 3.3%); type: functional
HeLa [20] = experiment: Induction of apoptosis in human HeLa cells assessed as viable cells at 0.5 uM after 72 hrs by Annexin V-FITC/propidium iodide staining-based flow cytometric analysis (reference value: 87.6%); type: functional; conditions: read-out: Activity
HeLa [21] = experiment: Cell cycle arrest in human HeLa cells assessed as accumulation of cells at G2/M phase after 24 hrs by propidium iodide staining-based flow cytometric analysis; type: functional
In short: (§4)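 HeLa cells treated with compound or DMSO, washed in PBS and fixed in 75% ethanol at -20 °C overnight. Stained with propidium iodide containing 0.1% RNase for 15 min in the dark at room temperature. DNA content read by flow cytometry to give cell-cycle phase distribution.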

Mus musculus [22] = experiment: Toxicity in Balb/c nude mouse xenografted with human A2780 cells assessed as body weight at 20 mg/kg, ip measured immediately after first dose (reference value: 21.74 +/- 0.63 g); type: organism-based; conditions: in vivo
HeLa [23] = experiment: Induction of apoptosis in human HeLa cells assessed as viable cells at 2 uM after 72 hrs by Annexin V-FITC/propidium iodide staining-based flow cytometric analysis (reference value: 87.6%); type: functional; conditions: read-out: Activity
HeLa [24] = experiment: Induction of apoptosis in human HeLa cells assessed as increase in cleaved PARP1 protein levels after 24 hrs Western blot analysis
HeLa [25] = experiment: Induction of apoptosis in human HeLa cells assessed as increase in p53 protein levels after 24 hrs Western blot analysis
HeLa [26] = experiment: Induction of apoptosis in human HeLa cells assessed as late apoptotic cells at 0.5 uM after 72 hrs by Annexin V-FITC/propidium iodide staining-based flow cytometric analysis (reference value: 3.3%); type: functional
HUVEC [27] = experiment: Antiangiogenic activity against HUVEC assessed as capillary like tube formation at 1 uM after 12 hrs by matrigel-based microscopic analysis; type: functional, cell-based; conditions: Homo sapiens
In short: (§5)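 Matrigel pre-set in wells for 2 h at 37 °C, 5% CO₂. HUVECs (10⁴ per well) seeded in medium with compound or DMSO. Incubated 6-12 h, then capillary-like tube networks photographed under a microscope.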

HeLa [28] = experiment: Cell cycle arrest in human HeLa cells assessed as accumulation of cells at G2/M phase at 2 uM after 12 hrs by propidium iodide staining-based flow cytometric analysis (reference value: 17.6%); type: functional; in short: as §4
HUVEC [29] = experiment: Antiangiogenic activity against HUVEC assessed as capillary like tube formation at 2 uM after 6 to 12 hrs by matrigel-based microscopic analysis; type: functional, cell-based; conditions: Homo sapiens; in short: as §5
Sus scrofa = organism: Sus scrofa; experiment: (§6) Inhibition of pig brain tubulin polymerization measured every 1 min for 20 mins by spectrophotometric analysis
[30] = as §6; set-up: species or system Sus scrofa
HeLa [31] = experiment: Induction of apoptosis in human HeLa cells assessed as early apoptotic cells at 0.5 uM after 72 hrs by Annexin V-FITC/propidium iodide staining-based flow cytometric analysis (reference value: […]); type: functional
HeLa [32] = experiment: Induction of cell cycle arrest in human HeLa cells assessed as increase in phosphorylated histone H3 levels at 1.25 to 20 uM after 24 hrs by Western blot analysis; type: functional, cell-based; in short: as §3
HeLa [33] = experiment: Induction of apoptosis in human HeLa cells assessed as early apoptotic cells at 2 uM after 72 hrs by Annexin V-FITC/propidium iodide staining-based flow cytometric analysis (reference value: […]); type: functional
MDA-MB-231 [34] = experiment: Inhibition of colony formation of human MDA-MB-231 cells at 800 nM incubated for 48 hrs followed by subsequent incubation for 7 to 10 days in fresh medium by gentian violet staining-based colony formation assay; type: functional, cell-based; in short: as §2

IC50 (MDA-MB-231 [1]): 311 nM | IC50 (HeLa [2]): 584 nM | IC50 (A2780 [3]): 283 nM | IC50 (HCT-116): 232 nM
SMILES: COc1ccc(N2C(=O)NC(=O)C2c2cc(OC)c(OC)c(OC)c2)cc1N (stereo not drawn)

IC50 (HeLa [2]): > 50000 nM | IC50 (A2780 [3]): > 50000 nM
SMILES: COc1cc(C2C(=O)NC(=O)N2c2cnc3ccccc3c2)cc(OC)c1OC (stereo not drawn)

IC50 (HeLa [2]): > 50000 nM | IC50 (A2780 [3]): > 50000 nM
SMILES: COc1cc(C2C(=O)NC(=O)N2c2ccc3c(ccn3S(=O)(=O)c3ccc(C)cc3)c2)cc(OC)c1OC (stereo not drawn)

IC50 (MDA-MB-231 [1]): 279 nM | IC50 (HeLa [2]): 251 nM | IC50 (A2780 [3]): 186 nM | inhibition (Sus scrofa): Dose-dependent effect | IC50 [30]: 16200 nM | IC50 (HCT-116): 265 nM
SMILES: COc1ccc(N2C(=O)N(C)C(=O)C2c2cc(OC)c(OC)c(OC)c2)cc1N (stereo not drawn)
Activity [6]: ≤ 33% | Activity (HeLa [7]): 0.8% | Activity (HeLa [8]): 0.3% | viability at 1 µM (HeLa [9]): 43.2% | Activity (HeLa [10]): Dose-dependent effect | inhibition (A2780 [11]): Dose-dependent effect | Activity (HeLa [12]): 47.8% | Activity (HeLa [13]): Active | inhibition in vivo at 20 mg/kg (A2780 [14]): 46.9% | Activity (Mus musculus [15]): 22.05 g | Activity (HeLa [16]): 2.2% | Activity (HeLa [17]): 8.7% | inhibition (MDA-MB-231 [18]): Dose-dependent effect | Activity (HeLa [19]): 17.5% | viability at 0.5 µM (HeLa [20]): 67.8% | Activity (HeLa [21]): Dose-dependent effect | Activity (Mus musculus [22]): 21.62 g | viability at 2 µM (HeLa [23]): 27.3% | Activity (HeLa [24]): Dose-dependent effect | Activity (HeLa [25]): Dose-dependent effect | Activity (HeLa [26]): 6.1% | Activity (HUVEC [27]): Active | Activity (HeLa [28]): 91.4% | Activity (HUVEC [29]): Active | Activity (HeLa [31]): 25.3% | Activity (HeLa [32]): Active | Activity (HeLa [33]): 53% | inhibition (MDA-MB-231 [34]): Active

IC50 (HeLa [2]): 3600 nM | IC50 (A2780 [3]): 6620 nM
SMILES: COc1ccc(N2C(=O)N(CCO)C(=O)C2c2cc(OC)c(OC)c(OC)c2)cc1N (stereo not drawn)

IC50 (HeLa [2]): > 50000 nM | IC50 (A2780 [3]): > 50000 nM
SMILES: COc1ccc(N2C(=S)NC(=O)C2c2cc(OC)c(OC)c(OC)c2)cc1 (stereo not drawn)

The next lines start with the compound.

SMILES: COc1ccc(N2C(=O)N(C)C(=O)[C@H]2c2cc(OC)c(OC)c(OC)c2)cc1N
IC50 (MDA-MB-231 [1]): 125 nM | IC50 (HeLa [2]): 81 nM | IC50 (A2780 [3]): 97 nM | IC50 (HCT-116): 157 nM

SMILES: COc1ccc(N2C(=O)N(C)C(=O)[C@@H]2c2cc(OC)c(OC)c(OC)c2)cc1N
IC50 (MDA-MB-231 [1]): 582 nM | IC50 (HeLa [2]): 399 nM | IC50 (A2780 [3]): 305 nM | IC50 (HCT-116): 355 nM

SMILES: CC(=O)O[C@H]1C(=O)[C@@]2(C)[C@H]([C@H](OC(=O)c3ccccc3)[C@]3(O)C[C@H](OC(=O)[C@H](O)[C@@H](NC(=O)c4ccccc4)c4ccccc4)C(C)=C1C3(C)C)[C@]1(OC(C)=O)CO[C@@H]1C[C@@H]2O [PACLITAXEL]
Activity [4]: 51% | Activity [5]: 94%

SMILES: COc1cc(C2C(=O)NC(=O)N2c2ccc(C)c(N)c2)cc(OC)c1OC (stereo not drawn)
IC50 (MDA-MB-231 [1]): 1170 nM | IC50 (HeLa [2]): 933 nM | IC50 (A2780 [3]): 1050 nM | IC50 (HCT-116): 988 nM

SMILES: COc1cc(C2C(=O)N(C)C(=O)N2c2ccc(C)c(N)c2)cc(OC)c1OC (stereo not drawn)
IC50 (MDA-MB-231 [1]): 1190 nM | IC50 (HeLa [2]): 631 nM | IC50 (A2780 [3]): 679 nM | IC50 (HCT-116): 681 nM

SMILES: COc1ccc(N2C(=O)NC(=O)C2c2cc(OC)c(OC)c(OC)c2)cn1 (stereo not drawn)
IC50 (HeLa [2]): > 50000 nM | IC50 (A2780 [3]): > 50000 nM

SMILES: CCN1C(=O)C(c2cc(OC)c(OC)c(OC)c2)N(c2ccc(OC)c(N)c2)C1=O (stereo not drawn)
IC50 (HeLa [2]): 3300 nM | IC50 (A2780 [3]): 1910 nM

SMILES: COc1ccc(N2C(=O)NC(=O)C2c2cc(OC)c(OC)c(OC)c2)cc1 (stereo not drawn)
IC50 (HeLa [2]): 2820 nM | IC50 (A2780 [3]): 2140 nM

SMILES: COc1ccc(/C=C\c2cc(OC)c(OC)c(OC)c2)cc1O [COMBRETASTATIN A4]
IC50 (MDA-MB-231 [1]): 2 nM | IC50 (HeLa [2]): 7 nM | IC50 (A2780 [3]): 5 nM | IC50 [30]: 6600 nM

SMILES: COc1ccc(N2C(=O)N(C)C(=O)C2c2cc(OC)c(OC)c(OC)c2)cc1O (stereo not drawn)
IC50 (MDA-MB-231 [1]): 301 nM | IC50 (HeLa [2]): 429 nM | IC50 (A2780 [3]): 353 nM | IC50 (HCT-116): 386 nM
